Calls of active or inactive are those of the source. The calls are words filed in the database; no cut-off is given here.
Assays:
[1] = target: Sodium-dependent dopamine transporter (Rattus norvegicus, UniProt P23977); experiment: Displacement of [3H]WIN-35428 from rat striatum DAT
Method in brief: (§1)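 Rat brain tissue by target: striatum for D1, D2 and DAT; olfactory tubercle for D3; cortex for muscarinic, 5-HT3, 5-HT2A, α1, α2, H1, NMDA and SERT; guinea pig cortex for 5-HT4. Inhibitors at seven to nine concentrations. After incubation, samples were filtered on glass fibre filters, washed three times with ice-cold buffer and counted by liquid scintillation. Ki values were derived by curve fitting.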

Rattus norvegicus = species: Rattus norvegicus; experiment: Increase in TG-2 expression in albino Wistar rat primary astroglial cells at 25 uM after 24 hrs; assay type: functional
Method in brief: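 Primary Wistar rat astrocytes at 14 DIV were exposed to ligand 25 µM for 24 h. Densitometric percentage of TG-2 versus untreated control; HUVEC extract as positive control. Mean ± SD of four experiments.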

[2] = target: Muscarinic acetylcholine receptor; experiment: Displacement of [3H]QNB from rat cortex muscarinic receptor; method in brief: as §1
[3] = target: T1, Adrenergic receptor alpha-1 (Rattus norvegicus, UniProt P15823+P23944+P43140); experiment: Displacement of [3H]prazosin from rat cortex adrenergic alpha-1 receptor; method in brief: as §1
T1 sequence (P15823 whole entry): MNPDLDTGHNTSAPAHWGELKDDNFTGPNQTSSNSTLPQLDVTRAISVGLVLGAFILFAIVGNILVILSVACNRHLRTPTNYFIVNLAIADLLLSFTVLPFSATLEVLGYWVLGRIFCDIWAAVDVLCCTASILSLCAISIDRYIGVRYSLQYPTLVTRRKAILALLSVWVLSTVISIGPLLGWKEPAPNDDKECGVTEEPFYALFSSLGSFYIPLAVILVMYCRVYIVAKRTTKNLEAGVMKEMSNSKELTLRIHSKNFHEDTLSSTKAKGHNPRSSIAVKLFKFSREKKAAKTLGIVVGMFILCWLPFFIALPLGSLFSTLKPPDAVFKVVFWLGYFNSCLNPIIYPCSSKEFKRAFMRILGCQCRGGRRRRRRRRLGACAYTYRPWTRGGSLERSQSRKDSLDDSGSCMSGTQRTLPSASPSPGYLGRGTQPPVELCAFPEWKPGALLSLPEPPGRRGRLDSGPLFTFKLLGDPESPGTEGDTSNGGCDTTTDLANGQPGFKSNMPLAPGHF
T1 sequence (P23944 whole entry): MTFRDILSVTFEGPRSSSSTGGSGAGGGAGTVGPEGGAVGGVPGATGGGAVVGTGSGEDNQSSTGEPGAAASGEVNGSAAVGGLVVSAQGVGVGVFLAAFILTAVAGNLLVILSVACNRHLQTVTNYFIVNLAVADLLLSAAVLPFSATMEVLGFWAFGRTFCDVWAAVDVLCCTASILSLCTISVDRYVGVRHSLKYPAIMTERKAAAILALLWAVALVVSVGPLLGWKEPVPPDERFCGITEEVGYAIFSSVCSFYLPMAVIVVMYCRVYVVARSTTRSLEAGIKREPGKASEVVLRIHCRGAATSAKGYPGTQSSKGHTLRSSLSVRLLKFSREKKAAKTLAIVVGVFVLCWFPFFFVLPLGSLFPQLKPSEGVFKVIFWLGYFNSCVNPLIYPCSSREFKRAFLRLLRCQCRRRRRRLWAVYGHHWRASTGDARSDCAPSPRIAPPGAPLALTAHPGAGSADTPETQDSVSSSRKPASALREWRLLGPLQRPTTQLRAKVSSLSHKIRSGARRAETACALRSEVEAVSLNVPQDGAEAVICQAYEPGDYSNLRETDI
T1 sequence (P43140 whole entry): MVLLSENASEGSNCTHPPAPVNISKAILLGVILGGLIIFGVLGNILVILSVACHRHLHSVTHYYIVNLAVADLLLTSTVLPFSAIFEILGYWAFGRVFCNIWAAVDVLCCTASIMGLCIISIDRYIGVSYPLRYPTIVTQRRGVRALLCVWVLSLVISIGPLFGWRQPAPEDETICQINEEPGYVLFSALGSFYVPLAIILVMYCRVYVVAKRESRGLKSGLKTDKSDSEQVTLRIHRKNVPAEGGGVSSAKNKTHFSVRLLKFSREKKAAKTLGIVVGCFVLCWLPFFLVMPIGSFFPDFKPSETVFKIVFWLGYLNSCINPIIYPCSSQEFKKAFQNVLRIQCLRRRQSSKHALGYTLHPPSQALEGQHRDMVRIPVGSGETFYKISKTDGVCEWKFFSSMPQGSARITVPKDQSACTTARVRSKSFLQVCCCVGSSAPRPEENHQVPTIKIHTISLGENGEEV

D(3) dopamine receptor = D(3) dopamine receptor (Rattus norvegicus, UniProt P19020); experiment: Displacement of [3H]7OH-DPAT from rat olfactory tubercle dopamine D3 receptor; assay type: tissue-based; method in brief: as §1
[4] = target: Sigma non-opioid intracellular receptor 1 (Cavia porcellus, UniProt Q60492); experiment: Displacement of [3H](+)-pentazocine from guinea pig brain sigma 1 receptor
Histamine H1 receptor = Histamine H1 receptor (Rattus norvegicus, UniProt P31390); experiment: Displacement of [3H]pyrilamine from rat cortex histamine H1 receptor; method in brief: as §1
D(2) dopamine receptor = D(2) dopamine receptor (Rattus norvegicus, UniProt P61169); experiment: Displacement of [3H]spiperone from rat striatum dopamine D2 receptor; method in brief: as §1
[5] = target: T2, 5-hydroxytryptamine receptor 3A (Rattus norvegicus, UniProt P35563); experiment: Displacement of [3H]LY278584 from rat cortex 5HT3 receptor; method in brief: as §1
T2 sequence (P35563 whole entry): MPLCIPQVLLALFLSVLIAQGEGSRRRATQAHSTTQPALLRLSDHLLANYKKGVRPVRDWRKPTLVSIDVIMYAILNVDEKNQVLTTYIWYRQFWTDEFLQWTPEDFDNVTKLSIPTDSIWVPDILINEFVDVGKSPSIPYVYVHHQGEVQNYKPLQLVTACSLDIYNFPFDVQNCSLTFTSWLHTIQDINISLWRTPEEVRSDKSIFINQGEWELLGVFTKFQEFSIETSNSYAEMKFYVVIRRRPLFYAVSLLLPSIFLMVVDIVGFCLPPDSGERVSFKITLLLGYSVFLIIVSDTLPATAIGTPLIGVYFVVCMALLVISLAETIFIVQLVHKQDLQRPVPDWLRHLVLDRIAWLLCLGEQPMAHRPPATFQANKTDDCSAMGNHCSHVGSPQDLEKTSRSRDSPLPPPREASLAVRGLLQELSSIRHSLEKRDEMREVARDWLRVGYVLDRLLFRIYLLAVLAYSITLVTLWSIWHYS

Glutamate NMDA receptor = experiment: Displacement of [3H]CGP-39653 from rat cortex NMDA receptor; method in brief: as §1
D(1A) dopamine receptor = D(1A) dopamine receptor (Rattus norvegicus, UniProt P18901); experiment: Displacement of [3H]SCH-23390 from rat striatum dopamine D1 receptor; method in brief: as §1
[6] = target: 5-hydroxytryptamine receptor 2A (Rattus norvegicus, UniProt P14842); experiment: Displacement of [3H]ketanserin from rat cortex 5HT2A receptor; method in brief: as §1
Sequence of 5-hydroxytryptamine receptor 2A (P14842 whole entry): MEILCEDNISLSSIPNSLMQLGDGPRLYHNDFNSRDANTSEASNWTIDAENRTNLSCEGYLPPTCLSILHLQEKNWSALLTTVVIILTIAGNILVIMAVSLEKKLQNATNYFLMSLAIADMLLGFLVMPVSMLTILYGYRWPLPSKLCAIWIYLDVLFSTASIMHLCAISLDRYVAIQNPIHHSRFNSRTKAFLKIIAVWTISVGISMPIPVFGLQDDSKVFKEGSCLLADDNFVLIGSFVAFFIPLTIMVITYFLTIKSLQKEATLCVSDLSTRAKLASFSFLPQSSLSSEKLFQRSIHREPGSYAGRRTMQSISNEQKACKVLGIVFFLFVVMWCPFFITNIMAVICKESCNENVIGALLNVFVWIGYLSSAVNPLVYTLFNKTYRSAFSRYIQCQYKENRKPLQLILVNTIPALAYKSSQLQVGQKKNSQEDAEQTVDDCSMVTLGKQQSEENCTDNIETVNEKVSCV

Sequence of D(1A) dopamine receptor (P18901 whole entry): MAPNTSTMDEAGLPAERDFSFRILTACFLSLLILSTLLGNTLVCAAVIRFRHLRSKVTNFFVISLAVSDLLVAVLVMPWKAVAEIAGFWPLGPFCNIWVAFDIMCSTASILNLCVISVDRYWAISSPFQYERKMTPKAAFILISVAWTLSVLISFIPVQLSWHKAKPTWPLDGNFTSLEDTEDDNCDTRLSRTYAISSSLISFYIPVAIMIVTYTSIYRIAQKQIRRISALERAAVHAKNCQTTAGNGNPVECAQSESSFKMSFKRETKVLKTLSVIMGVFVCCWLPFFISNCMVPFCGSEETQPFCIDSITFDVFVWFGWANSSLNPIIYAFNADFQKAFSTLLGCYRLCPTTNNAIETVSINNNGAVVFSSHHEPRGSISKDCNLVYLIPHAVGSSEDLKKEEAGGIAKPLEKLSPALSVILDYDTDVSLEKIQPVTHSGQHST
Sequence of Histamine H1 receptor (P31390 whole entry): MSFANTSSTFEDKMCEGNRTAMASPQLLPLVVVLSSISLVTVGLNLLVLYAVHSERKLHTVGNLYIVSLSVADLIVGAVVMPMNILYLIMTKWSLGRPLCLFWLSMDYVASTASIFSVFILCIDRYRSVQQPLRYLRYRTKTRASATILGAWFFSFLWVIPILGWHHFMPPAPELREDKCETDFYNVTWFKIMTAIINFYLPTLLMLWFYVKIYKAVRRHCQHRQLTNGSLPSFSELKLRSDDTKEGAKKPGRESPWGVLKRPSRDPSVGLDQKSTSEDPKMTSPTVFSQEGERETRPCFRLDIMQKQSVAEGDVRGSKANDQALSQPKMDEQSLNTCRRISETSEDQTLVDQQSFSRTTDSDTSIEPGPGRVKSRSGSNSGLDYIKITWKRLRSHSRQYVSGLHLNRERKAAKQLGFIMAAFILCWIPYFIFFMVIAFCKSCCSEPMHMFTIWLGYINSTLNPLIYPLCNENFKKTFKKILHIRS
Sequence of D(3) dopamine receptor (P19020 whole entry): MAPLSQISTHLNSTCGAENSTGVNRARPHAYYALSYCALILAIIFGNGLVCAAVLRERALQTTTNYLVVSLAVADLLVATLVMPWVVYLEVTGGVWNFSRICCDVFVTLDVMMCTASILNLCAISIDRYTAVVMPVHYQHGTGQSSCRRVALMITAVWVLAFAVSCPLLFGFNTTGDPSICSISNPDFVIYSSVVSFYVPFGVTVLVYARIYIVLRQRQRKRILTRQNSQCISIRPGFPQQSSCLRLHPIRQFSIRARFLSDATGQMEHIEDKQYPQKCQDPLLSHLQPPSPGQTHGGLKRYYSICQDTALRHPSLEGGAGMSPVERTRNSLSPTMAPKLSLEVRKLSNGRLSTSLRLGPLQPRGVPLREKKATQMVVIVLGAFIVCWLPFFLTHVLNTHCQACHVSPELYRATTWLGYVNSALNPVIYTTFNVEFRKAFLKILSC
Sequence of Sodium-dependent dopamine transporter (P23977 whole entry): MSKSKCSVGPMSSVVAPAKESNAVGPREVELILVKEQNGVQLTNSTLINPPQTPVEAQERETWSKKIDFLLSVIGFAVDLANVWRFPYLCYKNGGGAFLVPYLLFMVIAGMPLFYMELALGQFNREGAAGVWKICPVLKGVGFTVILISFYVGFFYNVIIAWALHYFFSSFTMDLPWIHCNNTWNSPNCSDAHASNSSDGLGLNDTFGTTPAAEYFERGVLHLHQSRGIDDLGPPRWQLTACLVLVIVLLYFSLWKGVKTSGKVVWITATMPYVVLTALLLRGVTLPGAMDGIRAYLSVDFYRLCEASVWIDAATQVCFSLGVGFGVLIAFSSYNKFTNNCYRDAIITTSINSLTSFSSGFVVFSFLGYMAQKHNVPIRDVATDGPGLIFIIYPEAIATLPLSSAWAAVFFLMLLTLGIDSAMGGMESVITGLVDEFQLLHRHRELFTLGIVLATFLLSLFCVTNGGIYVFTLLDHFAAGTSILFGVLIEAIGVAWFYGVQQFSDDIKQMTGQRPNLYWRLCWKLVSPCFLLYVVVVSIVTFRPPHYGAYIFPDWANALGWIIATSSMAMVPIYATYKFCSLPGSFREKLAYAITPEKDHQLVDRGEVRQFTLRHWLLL
Sequence of Sigma non-opioid intracellular receptor 1 (Q60492 whole entry): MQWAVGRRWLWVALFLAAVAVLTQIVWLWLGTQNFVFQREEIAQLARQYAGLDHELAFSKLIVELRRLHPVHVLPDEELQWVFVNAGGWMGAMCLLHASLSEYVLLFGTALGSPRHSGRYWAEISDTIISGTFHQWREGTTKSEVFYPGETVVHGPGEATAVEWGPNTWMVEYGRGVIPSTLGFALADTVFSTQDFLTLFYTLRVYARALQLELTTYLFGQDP
Sequence of D(2) dopamine receptor (P61169 whole entry): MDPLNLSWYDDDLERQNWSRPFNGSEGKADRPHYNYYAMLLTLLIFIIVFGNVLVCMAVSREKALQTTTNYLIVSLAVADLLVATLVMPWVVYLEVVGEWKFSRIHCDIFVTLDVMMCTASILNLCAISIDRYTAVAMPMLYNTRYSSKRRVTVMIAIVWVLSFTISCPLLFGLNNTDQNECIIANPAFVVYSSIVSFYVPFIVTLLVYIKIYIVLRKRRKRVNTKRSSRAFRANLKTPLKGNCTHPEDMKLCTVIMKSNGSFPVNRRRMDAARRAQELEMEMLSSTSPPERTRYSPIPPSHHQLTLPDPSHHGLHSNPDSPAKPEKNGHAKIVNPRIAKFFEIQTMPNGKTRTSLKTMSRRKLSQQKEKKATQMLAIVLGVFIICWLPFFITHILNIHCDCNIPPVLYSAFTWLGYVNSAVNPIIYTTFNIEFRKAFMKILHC

## COC(=O)C1(c2ccc(C)cc2)CC1CN1CCC(O)(c2ccccc2)CC1 (configuration not stated)
[1]
  Ki: > 10 µM
Rattus norvegicus
  Activity: Active
[2]
  Ki: > 10 µM
[3]
  Ki: 0.605 µM
D(3) dopamine receptor
  Ki: 4.9 µM
[4]
  Ki: 0.0015 µM
Histamine H1 receptor
  Ki: 1.42 µM
D(2) dopamine receptor
  Ki: 1.28 µM
[5]
  Ki: > 10 µM
Glutamate NMDA receptor
  Ki: > 10 µM
D(1A) dopamine receptor
  Ki: > 10 µM
[6]
  Ki: 3.15 µM

Source: ChEMBL document CHEMBL1142963, “Novel sigma receptor ligands: synthesis and biological profile” (J Med Chem, 2007)
